This is an account of results in ChEMBL document CHEMBL1155465, “"Viologen" dendrimers as antiviral agents: the effect of charge number and distance” (J Med Chem, 2010).

The term EC50 denotes the concentration at which the effect is half-maximal. As usually defined, the CC50 is the concentration at which the toxic effect on the cells reaches its halfway point.

Data set [1] concerns Human immunodeficiency virus 1. Put plainly: Antiviral activity against HIV1 3B infected in human MT4 cells after 5 days by MTT assay. Type of data set: functional, organism-based. The note with it: Human immunodeficiency virus 1, 3B, MT4, 120 h. In outline: (§1)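 MT-4 cells in RPMI 1640 with 10% heat-inactivated FCS, 2 mM L-glutamine, 0.1% bicarbonate and gentamicin, seeded at 6 × 10⁵ cells/mL final with virus or mock infection. Viability read by MTT after 5 days at 540 and 690 nm, using the median OD of three wells. CC50 is 50% loss of mock-infected OD540. EC50 is 50% inhibition of virus-induced CPE. SI = CC50/EC50. Mean ± SD of ≥2 experiments.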
(In general: Formazan colour is commonly taken as a measure of viable cells.)

Data set [2] deals with Human immunodeficiency virus 2. Description: Antiviral activity against HIV2 ROD infected in human MT4 cells after 5 days by MTT assay. It is filed as functional, organism-based. The note with it: Human immunodeficiency virus 2, ISOLATE ROD, MT4, 120 h. In outline: as §1
The nature of data set [3]: Cytotoxicity against human MT4 cells after 5 days by MTT assay. Type of data set: cell-based. In outline:
as §1

Data set [4] can be described thus: Selectivity index, ratio of CC50 for human MT4 cells to EC50 for HIV1 3B. It is filed as toxicity, cell-based. The note with it: read-out: Ratio CC50/EC50. The gist of the method: as §1
Data set [5] deals with Human alphaherpesvirus 1. Description: Antiviral activity against HSV1 KOS infected in human E6SM cell assessed as inhibition of virus-induced cytopathicity. The following applies: Human alphaherpesvirus 1, KOS. Type of data set: functional, organism-based. On the technique in general: Protection from cytopathic effect is a common read-out in antiviral testing.
Data set [6] has as its system Human alphaherpesvirus 2. Description: Antiviral activity against HSV2 G infected in human E6SM cell assessed as inhibition of virus-induced cytopathicity. It is filed as functional, organism-based. The note with it: Human alphaherpesvirus 2, strain G.
Data set [7] relates to Vaccinia virus. Description: Antiviral activity against Vaccina virus infected in human E6SM cell assessed as inhibition of virus-induced cytopathicity. It is filed as functional, organism-based. The following applies: Orthopoxvirus vaccinia.
Data set [8] concerns Vesicular stomatitis virus. Put plainly: Antiviral activity against VSV infected in human E6SM cell assessed as inhibition of virus-induced cytopathicity. Type of data set: functional, organism-based.
Data set [9] has as its system Human alphaherpesvirus 1. Put plainly: Antiviral activity against TK-deficient acyclovir-resistant HSV1 KOS infected in human E6SM cell assessed as inhibition of virus-induced cytopathicity. It is filed as functional, organism-based. The note with it: Human alphaherpesvirus 1, KOS.
Data set [10] relates to Vesicular stomatitis virus. Put plainly: Antiviral activity against VSV infected in human HeLa cell assessed as inhibition of virus-induced cytopathicity. It is filed as functional, organism-based.
The nature of data set [11]: Cytotoxicity against human E6SM cells by MTT assay. It is filed as cell-based.
Data set [12] in a line: Cytotoxicity against human HeLa cells by MTT assay. It is filed as cell-based.
In data set [13] the test system is Reovirus sp. Description: Antiviral activity against Reovirus infected in african green monkey Vero cells assessed as inhibition of virus-induced cytopathicity. Type of data set: functional, organism-based.
Data set [14] concerns Sindbis virus. Put plainly: Antiviral activity against Sindbis virus infected in african green monkey Vero cells assessed as inhibition of virus-induced cytopathicity. It is filed as functional, organism-based.
The nature of data set [15]: Cytotoxicity against african green monkey Vero cells by MTT assay. It is filed as cell-based. The note with it: chlorocebus sabaeus.
For data set [16], the system named is Simian immunodeficiency virus. Description: Antiviral activity against SIV MAC251 infected in human MT4 cells after 5 days by MTT assay. Type of data set: functional, organism-based. The note with it: MAC251, MT4, 120 h. In outline: as §1
Data set [17] concerns Human immunodeficiency virus. Put plainly: Antiviral activity against HIV SO6141 infected in human MT4 cells after 5 days by MTT assay. The following applies: Human immunodeficiency virus 1, SO6141, MT4, 120 h. Type of data set: functional, organism-based. The gist of the method: as §1
In data set [18] the test system is Respiratory syncytial virus. Description: Antiviral activity against RSV infected in human HeLa cell assessed as inhibition of virus-induced cytopathicity. Type of data set: functional, organism-based.
Data set [19] deals with Human respirovirus 3. Put plainly: Antiviral activity against Parainfluenza virus 3 infected in african green monkey Vero cells assessed as inhibition of virus-induced cytopathicity. The note with it: Human respirovirus 3, Vero. It is filed as functional, organism-based.
For data set [20], the system named is Punta Toro virus. Description: Antiviral activity against Punta Toro virus infected in african green monkey Vero cells assessed as inhibition of virus-induced cytopathicity. It is filed as functional, organism-based.

Values after ≈ are worked out from the molar mass of the structure shown.

As for `NCCC[n+]1ccc(-c2cc[n+](CCCN)cc2)cc1`, the EC50 in data set [1] and in [2] was greater than 3.3 µM each time. In data set [3], this compound had a CC50 at 120 h of 3.3 µM. For the same compound, the selectivity ratio in [4] was less than 1.

`C=C[n+]1ccc(-c2cc[n+](Cc3cc(C[n+]4ccc(-c5cc[n+](C=C)cc5)cc4)cc(C[n+]4ccc(-c5cc[n+](C=C)cc5)cc4)c3)cc2)cc1`: the EC50 in [1] and in data set [2] was greater than 33.4 µM throughout. In data set [3], the CC50 at 120 h is 33.4 µM. Moreover, the selectivity ratio in [4] was less than 1.

In the case of `NC(=O)c1ncn([C@@H]2O[C@H](CO)[C@@H](O)[C@H]2O)n1` [RIBAVIRIN], the EC50 was greater than 400 µg/mL in [5]; greater than 400 µg/mL in [6]; 48 µg/mL (≈ 197 µM) in [7]; greater than 400 µg/mL in data set [8]; greater than 400 µg/mL in data set [9]; 48 µg/mL (≈ 197 µM) in data set [10]. Also, the figures for the EC50 in [13] and in data set [14] were 80 µg/mL (≈ 328 µM) and greater than 400 µg/mL, respectively. Besides, the MCC in data set [11], in data set [12] and in data set [15] was greater than 400 µg/mL each time.

Consider `C=C[n+]1ccc(-c2cc[n+](CCc3ccc([N+](=O)[O-])cc3)cc2)cc1`, for which the EC50 in data set [1] and in [2] was greater than 0.4 µM in each case. In data set [3], the CC50 at 120 h was determined as 0.4 µM. In addition, the selectivity ratio in data set [4] is less than 1.

As for `CC[n+]1ccc(-c2cc[n+](Cc3ccc(CBr)cc3)cc2)cc1`, the EC50 in data set [1] and in data set [2] was greater than 0.9 µM in each case. In [3], this compound yielded a CC50 at 120 h of 0.9 µM. Moreover, the selectivity ratio in data set [4] is less than 1.

Regarding `BrCc1cc(CBr)cc(-[n+]2ccc(-c3cc[n+](-c4cc(CBr)cc(CBr)c4)cc3)cc2)c1`, the EC50 in data set [1] and in data set [2] was greater than 148 µM each time. This compound also came in with a CC50 at 120 h in data set [3] greater than 148 µM. Besides, the selectivity ratio in data set [4] is less than 1.

Regarding `OCc1cc(CO)cc(-[n+]2ccc(-c3cc[n+](-c4cc(CO)cc(CO)c4)cc3)cc2)c1`, the EC50 in data set [1] and in data set [2] was greater than 2.7 µM throughout. Besides, the half-maximal cytotoxic concentration (CC50) at 120 h in [3] was 2.7 µM. For the same compound, the selectivity ratio in data set [4] was less than 1.

With `C[n+]1ccc(-c2cc[n+](C)cc2)cc1`, the EC50 in data set [1] and in data set [2] was greater than 25.2 µM in each case. The CC50 at 120 h in data set [3] came out at 25.2 µM. Also, the selectivity ratio in data set [4] is less than 1.

For the compound `NCCC[n+]1ccc(-c2cc[n+](Cc3ccccc3)cc2)cc1`, the EC50 in data set [1] and in data set [2] was greater than 0.9 µM each time. In data set [3], this compound yielded a CC50 at 120 h of 0.9 µM. The selectivity ratio in data set [4] was less than 1.

For the compound `C=C[n+]1ccc(-c2ccncc2)cc1`, the EC50 in [1] and in data set [2] was greater than 15.9 µM in each case. The half-maximal cytotoxic concentration (CC50) at 120 h in data set [3] came to 15.9 µM. Further, the selectivity ratio in data set [4] was less than 1.

For the compound `C[n+]1ccc(-c2cc[n+](CBr)cc2)cc1`, the EC50 in data set [1] and in data set [2] was greater than 5.1 µM throughout. Besides, in [3], it took 5.1 µM to reach half-maximal cytotoxicity (CC50 at 120 h). Moreover, in data set [4], the selectivity ratio was less than 1.

Consider `NCCC[n+]1ccc(-c2ccncc2)cc1`, for which the EC50 in data set [1] and in [2] was greater than 346 µM in each case. Also, the CC50 at 120 h in data set [3] was greater than 346 µM. Moreover, the selectivity ratio in data set [4] was less than 1.

Turning to `CC[n+]1ccc(-c2cc[n+](Cc3cc(C[n+]4ccc(-c5cc[n+](CC)cc5)cc4)cc(C[n+]4ccc(-c5cc[n+](CC)cc5)cc4)c3)cc2)cc1`, the EC50 in data set [1] and in data set [2] was greater than 81.1 µM in each case. For the same compound, the CC50 at 120 h in data set [3] is greater than 81.1 µM. The selectivity ratio in [4] was less than 1.

Take `BrCC[n+]1ccc(-c2cc[n+](CCBr)cc2)cc1`: the results for the EC50 in [1], in [2] and in data set [16] were 5.88 µM, greater than 20.6 µM and greater than 20.6 µM, respectively. In data set [3], this compound registered a CC50 at 120 h of 20.6 µM. Further, the selectivity ratio in data set [4] came out at 3.5.

`CC[n+]1ccc(-c2cc[n+](Cc3cc(CO)cc(C[n+]4ccc(-c5cc[n+](CC)cc5)cc4)c3)cc2)cc1`: the EC50 in [1] and in [2] was greater than 10.6 µM in each case. Also, it took 10.6 µM to reach half-maximal cytotoxicity in data set [3] (CC50 at 120 h). Further, the selectivity ratio in [4] is less than 1.

For `CCC[n+]1ccc(-c2ccncc2)cc1`, the EC50 in data set [1] and in data set [2] was greater than 363 µM each time. This compound also came in with a CC50 at 120 h in data set [3] greater than 363 µM. For the same compound, the selectivity ratio in data set [4] is less than 1.

`C=C[n+]1ccc(-c2cc[n+](C)cc2)cc1`: the EC50 in [1] and in data set [2] was greater than 26.1 µM each time. The compound further had a CC50 at 120 h in [3] of 26.1 µM. The selectivity ratio in [4] is less than 1.

With `CC[n+]1ccc(-c2ccncc2)cc1`, the EC50 in [1] and in data set [2] was greater than 282 µM in each case. Besides, the CC50 at 120 h in data set [3] stood at 281 µM. Also, in data set [4], the selectivity ratio is less than 1.

Take `C=C[n+]1ccc(-c2cc[n+](Cc3ccccc3)cc2)cc1`: the EC50 in [1] and in data set [2] was greater than 2.7 µM each time. Moreover, in data set [3], the CC50 at 120 h was 2.7 µM. Moreover, the selectivity ratio in [4] was less than 1.

Take `OCC[n+]1ccc(-c2cc[n+](Cc3cc(C[n+]4ccc(-c5cc[n+](CCO)cc5)cc4)cc(C[n+]4ccc(-c5cc[n+](CCO)cc5)cc4)c3)cc2)cc1`: the EC50 in data set [1] is 33.3 µM; in data set [2] it was greater than 104 µM; in [16], 37.7 µM; in data set [17], greater than 104 µM. The CC50 at 120 h in data set [3] was greater than 104 µM. Also, in [4], the selectivity ratio was found to be 3.11.

With `O=c1[nH]c(=O)n([C@H]2C[C@H](O)[C@@H](CO)O2)cc1/C=C/Br` [BRIVUDINE], the EC50 in data set [5] is 0.384 µg/mL (≈ 1.15 µM); in [6] it was 80 µg/mL (≈ 240 µM); in data set [7], 9.6 µg/mL (≈ 28.8 µM); in [8] it was greater than 400 µg/mL; in [9] it was greater than 400 µg/mL; in data set [10] it was greater than 400 µg/mL. Moreover, the EC50 in [18], in [19], in [13], in data set [14] and in data set [20] was greater than 400 µg/mL each time. The MCC in data set [11], in [12] and in data set [15] was greater than 400 µg/mL in each case.

`BrCC[n+]1ccc(-c2ccncc2)cc1`: the EC50 in data set [1] and in data set [2] was greater than 79.2 µM in each case. For the same compound, the midpoint of cytotoxicity in [3], the CC50 at 120 h, lay at 79.2 µM. In addition, the selectivity ratio in data set [4] is less than 1.
